Source: ChEMBL document CHEMBL5543089, “Discovery of a novel, highly potent EZH2 PROTAC degrader for targeting non-canonical oncogenic functions of EZH2” (Eur J Med Chem, 2024)
Active and inactive are the calls of the source.

Columns and labels:
[1] = target: T1, von Hippel-Lindau disease tumor suppressor/Histone-lysine N-methyltransferase EZH2 (Homo sapiens, UniProt Q15910+P40337); assay: PROTAC activity at VHL/EZH2 degradation in hMLLr AML cell line EOL1 cells assessed as protein degradation at 0.1 uM measured after 24 hrs by Western blot analysis; assay type: cell-based
In short: (§1)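 Cells were seeded at 0.5–2 million per well and treated for 24 h, or for the stated times at 300 nM in the time course. Lysis was in RIPA with protease inhibitors; ~10 μg protein was run on SDS-PAGE and blotted to PVDF. Detection used fluorescent immunoblotting for EZH2, EED and SUZ12, with β-actin as loading control. Blots are representative of two biological experiments.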
Target sequence in this assay (P40337 whole entry, looked up): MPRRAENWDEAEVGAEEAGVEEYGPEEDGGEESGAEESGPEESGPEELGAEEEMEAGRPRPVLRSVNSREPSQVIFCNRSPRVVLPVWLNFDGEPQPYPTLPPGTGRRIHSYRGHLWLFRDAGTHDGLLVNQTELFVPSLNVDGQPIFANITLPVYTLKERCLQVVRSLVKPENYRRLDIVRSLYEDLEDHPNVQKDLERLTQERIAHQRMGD
Target sequence in this assay (Q15910 whole entry, looked up): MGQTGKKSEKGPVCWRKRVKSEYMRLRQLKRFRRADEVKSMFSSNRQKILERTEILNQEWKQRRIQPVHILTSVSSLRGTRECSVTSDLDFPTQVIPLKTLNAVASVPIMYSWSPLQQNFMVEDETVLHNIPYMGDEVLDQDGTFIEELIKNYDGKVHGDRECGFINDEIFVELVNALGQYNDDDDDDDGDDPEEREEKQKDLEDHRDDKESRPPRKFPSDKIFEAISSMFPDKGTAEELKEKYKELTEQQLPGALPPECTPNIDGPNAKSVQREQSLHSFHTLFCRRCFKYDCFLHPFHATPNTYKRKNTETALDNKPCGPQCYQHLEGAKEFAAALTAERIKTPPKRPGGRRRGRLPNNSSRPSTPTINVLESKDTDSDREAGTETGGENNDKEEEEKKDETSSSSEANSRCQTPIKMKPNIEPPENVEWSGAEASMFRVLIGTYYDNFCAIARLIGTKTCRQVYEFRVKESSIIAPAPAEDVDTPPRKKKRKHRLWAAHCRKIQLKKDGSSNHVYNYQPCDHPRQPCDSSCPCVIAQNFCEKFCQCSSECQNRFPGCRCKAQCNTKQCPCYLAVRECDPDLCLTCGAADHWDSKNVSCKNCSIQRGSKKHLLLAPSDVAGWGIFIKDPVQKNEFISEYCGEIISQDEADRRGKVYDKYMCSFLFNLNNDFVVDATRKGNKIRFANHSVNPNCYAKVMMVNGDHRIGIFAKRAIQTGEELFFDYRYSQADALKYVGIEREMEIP

[2] = target: T1, von Hippel-Lindau disease tumor suppressor/Histone-lysine N-methyltransferase EZH2; assay: PROTAC activity at VHL/EZH2 degradation in hMLLr AML cell line EOL1 cells assessed as protein degradation at 1 uM measured after 24 hrs by Western blot analysis; assay type: cell-based; in short: as §1
Target sequence in this assay (P40337 whole entry, looked up): as the sequence (P40337 whole entry, looked up) above
Target sequence in this assay (Q15910 whole entry, looked up): as the sequence (Q15910 whole entry, looked up) above

[3] = target: T1, von Hippel-Lindau disease tumor suppressor/Histone-lysine N-methyltransferase EZH2; assay: PROTAC activity at VHL/EZH2 degradation in hMLLr AML cell line EOL1 cells assessed as protein degradation measured after 24 hrs by Western blot analysis; assay type: cell-based; in short: as §1
Target sequence in this assay (Q15910 whole entry): as the sequence (Q15910 whole entry, looked up) above
Target sequence in this assay (P40337 whole entry): as the sequence (P40337 whole entry, looked up) above

[4] = target: von Hippel-Lindau disease tumor suppressor/Polycomb protein EED (Homo sapiens) (UniProt O75530+P40337); assay: PROTAC activity at VHL/EED degradation in MLLr AML cell line human EOL1 cells assessed as protein degradation at 1 to 1000 nM measured after 1 to 24 hrs by Western blot analysis; assay type: cell-based; details: dose 1-1000 nM, time 1-24 hrs; in short: as §1
[5] = target: T1, von Hippel-Lindau disease tumor suppressor/Histone-lysine N-methyltransferase EZH2; assay: PROTAC activity at VHL/EZH2 degradation in MLLr AML cell line human EOL1 cells assessed as protein degradation at 0.5 uM measured after 24 hrs by Western blot analysis; assay type: cell-based; in short: as §1
Target sequence in this assay (P40337 whole entry, looked up): as above
Target sequence in this assay (Q15910 whole entry, looked up): as the sequence (Q15910 whole entry, looked up) above

[6] = target: T1, von Hippel-Lindau disease tumor suppressor/Histone-lysine N-methyltransferase EZH2; assay: PROTAC activity at VHL/EZH2 degradation in MLLr AML cell line human EOL1 cells assessed as protein degradation at 0.5 uM measured after 24 hrs in presence of 5 uM EPZ-6438 by Western blot analysis; assay type: cell-based
In short: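 EOL-1 cells were pre-treated for 2 h with MLN4924 (0.05 μM), EPZ-6438 (5 μM) or VHL-1 (5 μM), then given 0.5 μM degrader for 24 h. EZH2 was assessed by Western blot against β-actin. Blots are representative of two biological experiments.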
Target sequence in this assay (P40337 whole entry, looked up): as the sequence (P40337 whole entry, looked up) above
Target sequence in this assay (Q15910 whole entry, looked up): as the sequence (Q15910 whole entry, looked up) above

[7] = target: Histone-lysine N-methyltransferase, H3 lysine-79 specific (Homo sapiens) (UniProt Q8TEK3); assay: Inhibition of human DOT1L assessed as methyltransferase at 10 uM by radioisotope based MT HotSpot assay relative to control
In short: (§2)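 Radioisotope-based methyltransferase assay (MT HotSpot) run by a contract lab. Compound was tested at 10 μM against a panel of 20 methyltransferases, in duplicate. Values are means ± SD of two replicates.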

[8] = target: Histone-lysine N-methyltransferase 2A (Homo sapiens) (UniProt Q03164); assay: Inhibition of human MLL1 assessed as methyltransferase activity using Nucleosomes as substrate at 10 uM by radioisotope based MT HotSpot assay relative to control; in short: as §2
[9] = target: Histone-lysine N-methyltransferase NSD3 (Homo sapiens) (UniProt Q9BZ95); assay: Inhibition of human NSD3 assessed as methyltransferase activity using Nucleosomes as substrate at 10 uM by radioisotope based MT HotSpot assay relative to control; in short: as §2
Sequence of Histone-lysine N-methyltransferase NSD3 (Homo sapiens) (Q9BZ95 whole entry): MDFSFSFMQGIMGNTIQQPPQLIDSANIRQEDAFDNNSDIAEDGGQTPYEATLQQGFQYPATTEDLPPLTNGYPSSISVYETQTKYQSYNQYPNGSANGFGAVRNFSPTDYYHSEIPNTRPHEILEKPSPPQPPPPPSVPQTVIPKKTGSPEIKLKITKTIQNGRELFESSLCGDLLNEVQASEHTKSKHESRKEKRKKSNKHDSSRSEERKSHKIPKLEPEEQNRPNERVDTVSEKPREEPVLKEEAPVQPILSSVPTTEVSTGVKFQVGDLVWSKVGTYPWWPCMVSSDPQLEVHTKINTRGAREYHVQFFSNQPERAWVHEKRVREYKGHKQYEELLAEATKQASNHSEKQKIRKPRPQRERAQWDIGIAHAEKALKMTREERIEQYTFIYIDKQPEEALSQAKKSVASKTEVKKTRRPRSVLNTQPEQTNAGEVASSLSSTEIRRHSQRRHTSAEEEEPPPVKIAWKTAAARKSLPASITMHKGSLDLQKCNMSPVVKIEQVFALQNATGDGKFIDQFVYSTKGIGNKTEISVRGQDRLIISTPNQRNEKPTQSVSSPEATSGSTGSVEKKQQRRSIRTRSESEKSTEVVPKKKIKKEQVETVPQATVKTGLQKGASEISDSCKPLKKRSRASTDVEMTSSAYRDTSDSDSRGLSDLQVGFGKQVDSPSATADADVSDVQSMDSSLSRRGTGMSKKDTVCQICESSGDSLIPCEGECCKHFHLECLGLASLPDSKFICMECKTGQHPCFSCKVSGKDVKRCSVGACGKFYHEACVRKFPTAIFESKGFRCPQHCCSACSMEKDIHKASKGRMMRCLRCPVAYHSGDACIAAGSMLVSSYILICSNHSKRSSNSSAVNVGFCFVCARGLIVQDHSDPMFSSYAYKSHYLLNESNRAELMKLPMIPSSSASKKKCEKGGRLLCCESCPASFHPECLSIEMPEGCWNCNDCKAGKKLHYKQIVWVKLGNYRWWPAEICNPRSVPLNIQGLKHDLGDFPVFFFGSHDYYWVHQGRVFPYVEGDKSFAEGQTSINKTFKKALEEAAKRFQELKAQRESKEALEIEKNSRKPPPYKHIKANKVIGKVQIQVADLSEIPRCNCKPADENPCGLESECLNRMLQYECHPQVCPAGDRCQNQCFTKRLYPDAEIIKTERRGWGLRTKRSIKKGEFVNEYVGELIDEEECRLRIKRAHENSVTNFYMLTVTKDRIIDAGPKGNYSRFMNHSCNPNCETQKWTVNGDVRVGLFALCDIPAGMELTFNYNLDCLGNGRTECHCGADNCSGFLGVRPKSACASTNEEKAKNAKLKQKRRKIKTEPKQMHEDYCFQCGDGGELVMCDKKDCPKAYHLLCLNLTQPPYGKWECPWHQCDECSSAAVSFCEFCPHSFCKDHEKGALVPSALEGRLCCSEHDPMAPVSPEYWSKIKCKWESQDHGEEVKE

[10] = target: PRMT5/MEP50 complex (Homo sapiens) (UniProt O14744+Q9BQA1); assay: Inhibition of human PRMT5/MEP50 assessed as methyltransferase activity using Histone H2A as substrate at 10 uM by radioisotope based MT HotSpot assay relative to control; assay type: protein-complex assay; in short: as §2
[11] = target: Protein arginine N-methyltransferase 6 (Homo sapiens) (UniProt Q96LA8); assay: Inhibition of human PRMT6 assessed as methyltransferase activity using GST-GAR as substrate at 10 uM by radioisotope based MT HotSpot assay relative to control; in short: as §2
Sequence of Protein arginine N-methyltransferase 6 (Homo sapiens) (Q96LA8 whole entry, looked up): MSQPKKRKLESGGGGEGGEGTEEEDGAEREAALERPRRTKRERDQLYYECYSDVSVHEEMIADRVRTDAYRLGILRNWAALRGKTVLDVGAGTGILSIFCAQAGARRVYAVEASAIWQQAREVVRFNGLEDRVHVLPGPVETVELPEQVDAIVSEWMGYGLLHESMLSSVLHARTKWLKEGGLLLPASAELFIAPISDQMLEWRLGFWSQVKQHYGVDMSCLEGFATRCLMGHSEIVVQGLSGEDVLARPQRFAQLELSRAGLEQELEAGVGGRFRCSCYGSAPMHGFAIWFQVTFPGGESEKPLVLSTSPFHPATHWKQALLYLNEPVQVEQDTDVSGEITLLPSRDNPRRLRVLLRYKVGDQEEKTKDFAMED

[12] = target: Histone-lysine N-methyltransferase SETD7 (Homo sapiens) (UniProt Q8WTS6); assay: Inhibition of human SET7/9 assessed as methyltransferase activity using Core histone as substrate at 10 uM by radioisotope based MT HotSpot assay relative to control; in short: as §2
[13] = target: Histone-lysine N-methyltransferase SETD2 (Homo sapiens) (UniProt Q9BYW2); assay: Inhibition of human SETD2 assessed as methyltransferase activity using Oligo Nucleosomes as substrate at 10 uM by radioisotope based MT HotSpot assay relative to control; in short: as §2
[14] = target: Histone-lysine N-methyltransferase SMYD3 (Homo sapiens) (UniProt Q9H7B4); assay: Inhibition of human SMYD3 assessed as methyltransferase activity using MEKK2 as substrate at 10 uM by radioisotope based MT HotSpot assay relative to control; in short: as §2
[15] = target: Histone-lysine N-methyltransferase SUV39H1 (Homo sapiens) (UniProt O43463); assay: Inhibition of human SUV39H1 assessed as methyltransferase activity using Histone H3 as substrate at 10 uM by radioisotope based MT HotSpot assay relative to control; in short: as §2
[16] = target: Histone-lysine N-methyltransferase EZH2 (Homo sapiens) (UniProt Q15910); assay: Inhibition of human EZH2 assessed as methyltransferase activity using Core Histone as substrate at 10 uM by radioisotope based MT HotSpot assay relative to control; in short: as §2
Sequence of Histone-lysine N-methyltransferase EZH2 (Homo sapiens) (Q15910 whole entry, looked up): as the sequence (Q15910 whole entry, looked up) above

[17] = target: T1, von Hippel-Lindau disease tumor suppressor/Histone-lysine N-methyltransferase EZH2; assay: PROTAC activity at VHL/EZH2 degradation in MLLr AML cell line human EOL1 cells assessed as protein degradation at 0.1 uM measured after 24 hrs by Western blot analysis; assay type: cell-based; in short: as §1
Target sequence in this assay (P40337 whole entry, looked up): as the sequence (P40337 whole entry, looked up) above
Target sequence in this assay (Q15910 whole entry, looked up): as the sequence (Q15910 whole entry, looked up) above

[18] = target: T1, von Hippel-Lindau disease tumor suppressor/Histone-lysine N-methyltransferase EZH2; assay: PROTAC activity at VHL/EZH2 degradation in MLLr AML cell line human EOL1 cells assessed as protein degradation at 0.3 uM measured after 24 hrs by Western blot analysis; assay type: cell-based; in short: as §1
Target sequence in this assay (P40337 whole entry, looked up): as the sequence (P40337 whole entry, looked up) above
Target sequence in this assay (Q15910 whole entry, looked up): as the sequence (Q15910 whole entry, looked up) above

[19] = target: T1, von Hippel-Lindau disease tumor suppressor/Histone-lysine N-methyltransferase EZH2; assay: PROTAC activity at VHL/EZH2 degradation in human MV4-11 cells assessed as protein degradation at 0.03 to 0.3 microM measured after 24 hrs by Western blot analysis; assay type: cell-based; details: dose 0.03-0.3 µM; in short: as §1
[20] = target: T1, von Hippel-Lindau disease tumor suppressor/Histone-lysine N-methyltransferase EZH2; assay: PROTAC activity at VHL/EZH2 degradation in human RS4-11 cells assessed as protein degradation at 0.3 uM measured after 24 hrs by Western blot analysis; assay type: cell-based; in short: as §1
RS4-11 = assay: Anti-proliferative activity against human RS4-11 cells assessed as cell viability measured after 5 days incubation by CCK-8 assay; assay type: functional, cell-based; details: RS4-11, 120 h
In short: (§3)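 Cells plated at 3,000–10,000 per well and exposed to serial dilutions for 5 days at 37 °C. CCK-8 (1x) was added for 2–4 h, with absorbance read at 450 nm against a 690 nm reference. IC50 was taken from curve fits. Leukemia lines were grown in RPMI-1640, K562 in IMDM and MDA-MB-468 in DMEM, all with 10 % FBS. Values are means ± SD of two biological experiments (three for BT549 and MDA-MB-468).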

BT-549 = assay: Anti-proliferative activity against human BT-549 cells assessed as cell growth inhibition measured after 5 days incubation by CCK-8 assay; assay type: functional, cell-based; details: BT-549, 120 h; in short: as §3
[21] = Plasma concentration in mouse at 50 mg/kg, ip measured after 9 hrs; details: in vivo
[22] = target: Histone-lysine N-methyltransferase EHMT1 (Homo sapiens) (UniProt Q9H9B1); assay: Inhibition of human GLP assessed as methyltransferase activity using Histone H3 as substrate at 10 uM by radioisotope based MT HotSpot assay relative to control

CCN(c1cc(-c2ccc(CN3CCN(CCC(=O)NCCCCCCCCCCC(=O)N[C@H](C(=O)N4C[C@H](O)C[C@H]4C(=O)NCc4ccc(-c5scnc5C)cc4)C(C)(C)C)CC3)cc2)cc(C(=O)NCc2c(C)cc(C)[nH]c2=O)c1C)C1CCOCC1
inactive: Activity [6]
Stable: plasma concentration [21]
34.4 nM: DC50 [3]
410 nM: IC50 (RS4-11)
< 50%: inhibition [7] | inhibition [8] | inhibition [9] | inhibition [10] | inhibition [11] | inhibition [12] | inhibition [13] | inhibition [14] | inhibition [15] | inhibition [22]
1450 nM: IC50 (BT-549)
100%: Activity [1] | Activity [2] | Activity [17] | Activity [18] | Activity [19]
active: Activity [4] | Activity [5] | inhibition [16] | Activity [20]
